Measured values published in ChEMBL document CHEMBL4680236, “Design, synthesis and structure-activity relationships of novel 15-membered macrolides: Quinolone/quinoline-containing sidechains tethered to the C-6 position of azithromycin acylides” (Eur J Med Chem, 2020).
≈ marks a conversion by molar mass, not a printed value.

Experiments:
Format in all cases: functional
Streptococcus pneumoniae [1] = experiment: Antibacterial activity against Erythromycin-susceptible Streptococcus pneumoniae ATCC 49619 assessed as reduction in microbial growth
Streptococcus pneumoniae [2] = experiment: Bactericidal activity against Erythromycin-susceptible Streptococcus pneumoniae ATCC 49619
Method in brief: (§1)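 Bacteria were exposed to 1- to 8-fold MIC of the sample, then transferred to fresh medium without antibacterial. After further incubation, colonies were counted. MBC was taken as the lowest concentration giving a >3 log10 reduction in colony number.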

Streptococcus pneumoniae [3] = experiment: Ratio of MBC to MIC against Erythromycin-susceptible Streptococcus pneumoniae ATCC 49619
Streptococcus pneumoniae [4] = experiment: Antibacterial activity against penicillin-susceptible Streptococcus pneumoniae PU09 harboring mef gene assessed as reduction in microbial growth
Streptococcus pneumoniae [5] = experiment: Bactericidal activity against penicillin-susceptible Streptococcus pneumoniae PU09 harboring mef gene
Method in brief: (§2)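 Bacteria were exposed to 1- to 8-fold their MIC of test sample, then transferred to fresh culture medium without antibacterial compound and incubated for the required time. Colonies were then counted. MBC is the lowest concentration giving a reduction in colony number of >3 Log₁₀.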

Streptococcus pneumoniae [6] = experiment: Ratio of MBC to MIC against penicillin-susceptible Streptococcus pneumoniae PU09
Streptococcus pneumoniae [7] = experiment: Antibacterial activity against MLSB-resistant Streptococcus pneumoniae 07P390 harboring ermB gene assessed as reduction in microbial growth
Streptococcus pneumoniae [8] = experiment: Bactericidal activity against MLSB-resistant Streptococcus pneumoniae 07P390 harboring ermB gene assessed as reduction in microbial growth; method in brief: as §2
Streptococcus pneumoniae [9] = experiment: Ratio of MBC to MIC against MLSB-resistant Streptococcus pneumoniae 07P390 harboring ermB
Staphylococcus aureus [10] = experiment: Antibacterial activity against MLSB/methicillin/ciprofloxacin-resistant Staphylococcus aureus PU32 harboring ermA gene assessed as reduction in microbial growth
Staphylococcus aureus [11] = experiment: Bactericidal activity against MLSB/methicillin/ciprofloxacin-resistant Staphylococcus aureus PU32 harboring ermA gene; method in brief: as §2
Staphylococcus aureus [12] = experiment: Ratio of MBC to MIC against MLSB/methicillin/ciprofloxacin-resistant Staphylococcus aureus PU32 harboring ermA gene
Staphylococcus aureus [13] = experiment: Antibacterial activity against MLSB/methicillin-resistant Staphylococcus aureus 15B196 assessed as reduction in microbial growth
Haemophilus influenzae [14] = experiment: Antibacterial activity against azithromycin-susceptible Haemophilus influenzae ATCC 49247 assessed as reduction in microbial growth
Haemophilus influenzae [15] = experiment: Bactericidal activity against azithromycin-susceptible Haemophilus influenzae ATCC 49247; method in brief: as §1
Haemophilus influenzae [16] = experiment: Ratio of MBC to MIC against azithromycin-susceptible Haemophilus influenzae ATCC 49247
Staphylococcus aureus [17] = experiment: Bactericidal activity against MLSB/methicillin-resistant Staphylococcus aureus 15B196; method in brief: as §2
Streptococcus pyogenes [18] = experiment: Antibacterial activity against MLSB-resistant Streptococcus pyogenes 12-206 harboring ermA gene assessed as reduction in microbial growth
Streptococcus pyogenes [19] = experiment: Bactericidal activity against MLSB-resistant Streptococcus pyogenes 12-206 harboring ermA gene; method in brief: as §2
Streptococcus pyogenes [20] = experiment: Ratio of MBC to MIC against MLSB-resistant Streptococcus pyogenes 12-206 harboring ermA gene

## CC[C@H]1OC(=O)[C@H](C)[C@@H](OC(=O)Cc2ccccn2)[C@H](C)[C@@H](O[C@@H]2O[C@H](C)C[C@H](N(C)C)[C@H]2O)[C@](C)(OC(=O)CCNCCNc2cc3c(=O)c(C(=O)O)cn(C4CC4)c3cc2Cl)C[C@@H](C)CN(C)[C@H](C)[C@@H](O)[C@]1(C)O
Streptococcus pneumoniae [1]
  MIC: 0.25 µg/mL
Streptococcus pneumoniae [2]
  MBC: 0.25 µg/mL (≈ 0.23 µM)
Streptococcus pneumoniae [3]
  Ratio: 1
Streptococcus pneumoniae [4]
  MIC: 4 µg/mL
Streptococcus pneumoniae [5]
  MBC: 4 µg/mL (≈ 3.68 µM)
Streptococcus pneumoniae [6]
  Ratio: 1
Streptococcus pneumoniae [7]
  MIC: 1 µg/mL
Streptococcus pneumoniae [8]
  MBC: > 8 µg/mL
Streptococcus pneumoniae [9]
  Ratio: >8
Staphylococcus aureus [10]
  MIC: 8 µg/mL
Staphylococcus aureus [11]
  MBC: > 64 µg/mL
Staphylococcus aureus [12]
  Ratio: >8
Staphylococcus aureus [13]
  MIC: > 256 µg/mL
Haemophilus influenzae [14]
  MIC: 16 µg/mL
Haemophilus influenzae [15]
  MBC: 32 µg/mL (≈ 29.5 µM)
Haemophilus influenzae [16]
  Ratio: 2

## CC[C@H]1OC(=O)[C@H](C)[C@@H](OC(=O)Cc2ccccn2)[C@H](C)[C@@H](O[C@@H]2O[C@H](C)C[C@H](N(C)C)[C@H]2O)[C@](C)(OC(=O)CCNC/C=C/c2cnc3ccccc3c2)C[C@@H](C)CN(C)[C@H](C)[C@@H](O)[C@]1(C)O
Streptococcus pneumoniae [1]
  MIC: 0.125 µg/mL
Streptococcus pneumoniae [2]
  MBC: 0.25 µg/mL (≈ 0.264 µM)
Streptococcus pneumoniae [3]
  Ratio: 2
Streptococcus pneumoniae [4]
  MIC: 2 µg/mL
Streptococcus pneumoniae [5]
  MBC: 2 µg/mL (≈ 2.11 µM)
Streptococcus pneumoniae [6]
  Ratio: 1
Streptococcus pneumoniae [7]
  MIC: 1 µg/mL
Streptococcus pneumoniae [8]
  MBC: > 8 µg/mL
Streptococcus pneumoniae [9]
  Ratio: >8
Staphylococcus aureus [10]
  MIC: 2 µg/mL
Staphylococcus aureus [11]
  MBC: > 16 µg/mL
Staphylococcus aureus [12]
  Ratio: >8
Staphylococcus aureus [13]
  MIC: > 256 µg/mL
Haemophilus influenzae [14]
  MIC: 8 µg/mL
Haemophilus influenzae [15]
  MBC: 16 µg/mL (≈ 16.9 µM)
Haemophilus influenzae [16]
  Ratio: 2

## CC[C@H]1OC(=O)[C@H](C)[C@@H](OC(=O)Cc2cccnc2)[C@H](C)[C@@H](O[C@@H]2O[C@H](C)C[C@H](N(C)C)[C@H]2O)[C@](C)(OC(=O)CCNCCC#Cc2ccc3c(c2)c(=O)c(C(N)=O)cn3C2CC2)C[C@@H](C)CN(C)[C@H](C)[C@H]2OC(=O)O[C@@]21C
Streptococcus pneumoniae [1]
  MIC: 1 µg/mL
Streptococcus pneumoniae [2]
  MBC: 2 µg/mL (≈ 1.84 µM)
Streptococcus pneumoniae [3]
  Ratio: 2
Streptococcus pneumoniae [4]
  MIC: 4 µg/mL
Streptococcus pneumoniae [5]
  MBC: 8 µg/mL (≈ 7.37 µM)
Streptococcus pneumoniae [6]
  Ratio: 2
Streptococcus pneumoniae [7]
  MIC: 64 µg/mL
Streptococcus pneumoniae [8]
  MBC: 128 µg/mL
Staphylococcus aureus [10]
  MIC: 64 µg/mL
Staphylococcus aureus [11]
  MBC: > 256 µg/mL
Staphylococcus aureus [12]
  Ratio: >4
Staphylococcus aureus [13]
  MIC: > 256 µg/mL
Staphylococcus aureus [17]
  MBC: > 256 µg/mL
Haemophilus influenzae [14]
  MIC: 64 µg/mL
Haemophilus influenzae [15]
  MBC: 64 µg/mL (≈ 59 µM)
Haemophilus influenzae [16]
  Ratio: 1
Streptococcus pyogenes [18]
  MIC: 32 µg/mL
Streptococcus pyogenes [19]
  MBC: 64 µg/mL (≈ 59 µM)
Streptococcus pyogenes [20]
  Ratio: 2

## CC[C@H]1OC(=O)[C@H](C)[C@@H](OC(=O)Cc2ccccn2)[C@H](C)[C@@H](O[C@@H]2O[C@H](C)C[C@H](N(C)C)[C@H]2O)[C@](C)(OC(=O)CCNCCCc2cnc3ccccc3c2)C[C@@H](C)CN(C)[C@H](C)[C@@H](O)[C@]1(C)O
Streptococcus pneumoniae [1]
  MIC: 0.062 µg/mL
Streptococcus pneumoniae [2]
  MBC: 0.062 µg/mL (≈ 0.0652 µM)
Streptococcus pneumoniae [3]
  Ratio: 1
Streptococcus pneumoniae [4]
  MIC: 2 µg/mL
Streptococcus pneumoniae [5]
  MBC: 4 µg/mL (≈ 4.21 µM)
Streptococcus pneumoniae [6]
  Ratio: 2
Streptococcus pneumoniae [7]
  MIC: 2 µg/mL
Streptococcus pneumoniae [8]
  MBC: 16 µg/mL
Streptococcus pneumoniae [9]
  Ratio: 8
Staphylococcus aureus [10]
  MIC: 4 µg/mL
Staphylococcus aureus [11]
  MBC: 32 µg/mL (≈ 33.7 µM)
Staphylococcus aureus [12]
  Ratio: 8
Staphylococcus aureus [13]
  MIC: > 256 µg/mL
Haemophilus influenzae [14]
  MIC: 16 µg/mL
Haemophilus influenzae [15]
  MBC: 16 µg/mL (≈ 16.8 µM)
Haemophilus influenzae [16]
  Ratio: 1

## CC[C@H]1OC(=O)[C@H](C)[C@@H](OC(=O)Cc2ccccn2)[C@H](C)[C@@H](O[C@@H]2O[C@H](C)C[C@H](N(C)C)[C@H]2O)[C@](C)(OC(=O)CCNCCC#Cc2ccc3c(c2)c(=O)c(C(=O)O)cn3C2CC2)C[C@@H](C)CN(C)[C@H](C)[C@H]2OC(=O)O[C@@]21C
Streptococcus pneumoniae [1]
  MIC: 1 µg/mL
Streptococcus pneumoniae [2]
  MBC: 1 µg/mL (≈ 0.921 µM)
Streptococcus pneumoniae [3]
  Ratio: 1
Streptococcus pneumoniae [4]
  MIC: 4 µg/mL
Streptococcus pneumoniae [5]
  MBC: 8 µg/mL (≈ 7.36 µM)
Streptococcus pneumoniae [6]
  Ratio: 2
Streptococcus pneumoniae [7]
  MIC: 64 µg/mL
Streptococcus pneumoniae [8]
  MBC: 64 µg/mL
Staphylococcus aureus [10]
  MIC: 64 µg/mL
Staphylococcus aureus [11]
  MBC: > 256 µg/mL
Staphylococcus aureus [12]
  Ratio: >4
Staphylococcus aureus [13]
  MIC: > 256 µg/mL
Staphylococcus aureus [17]
  MBC: > 256 µg/mL
Haemophilus influenzae [14]
  MIC: 64 µg/mL
Haemophilus influenzae [15]
  MBC: 128 µg/mL (≈ 118 µM)
Haemophilus influenzae [16]
  Ratio: 2
Streptococcus pyogenes [18]
  MIC: 32 µg/mL
Streptococcus pyogenes [19]
  MBC: 64 µg/mL (≈ 58.9 µM)
Streptococcus pyogenes [20]
  Ratio: 2
